≈ marks a conversion by molar mass, not a printed value.
What was measured:
Type in all cases: functional
[1] = tested on: Escherichia coli; assay: In vitro antibacterial activity of compound against Escherichia coli SKF 12140
[2] = tested on: Klebsiella pneumoniae; assay: In vitro antibacterial activity of compound against Klebsiella pneumoniae ISM
[3] = tested on: Mycobacterium tuberculosis; assay: In vitro antibacterial activity of compound against Mycobacterium tuberculosis H37Rv ATCC 9660
[4] = tested on: Neisseria gonorrhoeae; assay: In vitro antibacterial activity of compound against Neisseria gonorrhoeae ISM 68/126
[5] = tested on: Pseudomonas aeruginosa; assay: In vitro antibacterial activity of compound against Pseudomonas aeruginosa ATCC 10145
In short: (§1)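 Twofold microdilution MIC in Iso-Sensitest broth over 128-0.0001 µg/mL. Inoculum was 10^4 cfu/mL, with incubation at 37 °C for 18-24 h.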

[6] = tested on: Proteus vulgaris; assay: In vitro antibacterial activity of compound against Proteus vulgaris X19H ATCC 881
[7] = tested on: Staphylococcus epidermidis; assay: In vitro antibacterial activity of compound against Staphylococcus epidermidis ATCC 12228; in short: as §1
[8] = tested on: Streptococcus pyogenes; assay: In vitro antibacterial activity of compound against Streptococcus pyogenes C 203 SKF 13400
In short: (§2)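 Streptococcal MICs were run by twofold microdilution in Todd-Hewitt broth over 128-0.0001 µg/mL. Inoculum was 10^4 cfu/mL, with incubation at 37 °C for 18-24 h.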

[9] = tested on: Staphylococcus aureus; assay: In vitro antibacterial activity of compound against Staphylococcus aureus Tour L 165; in short: as §1
[10] = tested on: Streptococcus pneumoniae; assay: In vitro antibacterial activity of compound against Streptococcus pneumoniae UC 41; in short: as §2
[11] = tested on: Enterococcus faecalis; assay: In vitro antibacterial activity of compound against Streptococcus faecalis ATCC 7080.; in short: as §1
[12] = tested on: Haemophilus influenzae; assay: In vitro antibacterial activity of compound against Haemophilus influenzae ATCC 19418

Row | Compound | MIC [1] [µg/mL] | MIC [2] [µg/mL] | MIC [3] [µg/mL] | MIC [4] [µg/mL] | MIC [5] [µg/mL] | MIC [6] [µg/mL] | MIC [7] [µg/mL] | MIC [8] [µg/mL] | MIC [9] [µg/mL] | MIC [10] [µg/mL] | MIC [11] [µg/mL] | MIC [12] [µg/mL]
1 | COc1ccc(N2CCN(c3nc4c(s3)c3c(O)c5c(O)c(C)c6c(c54)C(=O)C(C)(O/C=C/C(OC)C(C)C(OC(C)=O)C(C)C(O)C(C)C(O)C(C)/C=C/C=C(/C)C(=O)N3)O6)CC2)cc1 (stereo not given) | 8 (≈ 8.61 µM) | > 128 | 0.25 (≈ 0.269 µM) | 0.125 (≈ 0.135 µM) | 128 (≈ 138 µM) | 64 (≈ 68.9 µM) | 0.063 (≈ 0.0678 µM) | 0.125 (≈ 0.135 µM) | 0.063 (≈ 0.0678 µM) | 0.063 (≈ 0.0678 µM) | 4 (≈ 4.31 µM) | 0.125 (≈ 0.135 µM)
2 | COC1/C=C/OC2(C)Oc3c(C)c(O)c4c(O)c(c5scnc5c4c3C2=O)NC(=O)/C(C)=C\C=C\C(C)C(O)C(C)C(O)C(C)C(O)C1C (stereo not given) | 16 (≈ 23 µM) | 16 (≈ 23 µM) | 0.5 (≈ 0.718 µM) | 0.125 (≈ 0.179 µM) | 8 (≈ 11.5 µM) | 4 (≈ 5.74 µM) | 0.008 (≈ 0.0115 µM) | 0.125 (≈ 0.179 µM) | 0.032 (≈ 0.0459 µM) | 0.125 (≈ 0.179 µM) | 4 (≈ 5.74 µM) | 0.125 (≈ 0.179 µM)
3 | COC1/C=C/OC2(C)Oc3c(C)c(O)c4c(O)c(c5sc(N6CCN(c7ccccc7)CC6)nc5c4c3C2=O)NC(=O)/C(C)=C\C=C\C(C)C(O)C(C)C(O)C(C)C(OC(C)=O)C1C (stereo not given) | 4 (≈ 4.45 µM) | > 128 | 1 (≈ 1.11 µM) | 0.125 (≈ 0.139 µM) | 8 (≈ 8.9 µM) | 16 (≈ 17.8 µM) | 0.032 (≈ 0.0356 µM) | 0.032 (≈ 0.0356 µM) | 0.008 (≈ 0.0089 µM) | 0.004 (≈ 0.00445 µM) | 1 (≈ 1.11 µM) | 0.125 (≈ 0.139 µM)
4 | COC1/C=C/OC2(C)Oc3c(C)c(O)c4c(O)c(c5sc(N6CCN(c7ccc(Cl)cc7)CC6)nc5c4c3C2=O)NC(=O)/C(C)=C\C=C\C(C)C(O)C(C)C(O)C(C)C(OC(C)=O)C1C (stereo not given) | 8 (≈ 8.57 µM) | > 128 | 1 (≈ 1.07 µM) | 0.25 (≈ 0.268 µM) | 128 (≈ 137 µM) | 64 (≈ 68.6 µM) | 0.063 (≈ 0.0675 µM) | 0.125 (≈ 0.134 µM) | 0.063 (≈ 0.0675 µM) | 0.063 (≈ 0.0675 µM) | 4 (≈ 4.28 µM) | 0.125 (≈ 0.134 µM)
5 | COC1/C=C/OC2(C)Oc3c(C)c(O)c4c(O)c(c5sc(N6CCNCC6)nc5c4c3C2=O)NC(=O)/C(C)=C\C=C\C(C)C(O)C(C)C(O)C(C)C(OC(C)=O)C1C (stereo not given) | 8 (≈ 9.72 µM) | 16 (≈ 19.4 µM) | – | 0.125 (≈ 0.152 µM) | 8 (≈ 9.72 µM) | 8 (≈ 9.72 µM) | 0.063 (≈ 0.0766 µM) | 0.125 (≈ 0.152 µM) | 0.125 (≈ 0.152 µM) | 0.063 (≈ 0.0766 µM) | 2 (≈ 2.43 µM) | 0.25 (≈ 0.304 µM)
6 | COC1/C=C/OC2(C)Oc3c(C)c(O)c4c(O)c(c5sc(N6CCN(C(=O)OCc7ccccc7)CC6)nc5c4c3C2=O)NC(=O)/C(C)=C\C=C\C(C)C(O)C(C)C(O)C(C)C(OC(C)=O)C1C (stereo not given) | > 128 | > 128 | 0.5 (≈ 0.522 µM) | 0.125 (≈ 0.131 µM) | 32 (≈ 33.4 µM) | 64 (≈ 66.9 µM) | 0.032 (≈ 0.0334 µM) | 0.125 (≈ 0.131 µM) | 0.063 (≈ 0.0658 µM) | 0.063 (≈ 0.0658 µM) | 2 (≈ 2.09 µM) | 0.125 (≈ 0.131 µM)
7 | CCOC(=O)N1CCN(c2nc3c(s2)c2c(O)c4c(O)c(C)c5c(c43)C(=O)C(C)(O/C=C/C(OC)C(C)C(OC(C)=O)C(C)C(O)C(C)C(O)C(C)/C=C/C=C(/C)C(=O)N2)O5)CC1 (stereo not given) | 16 (≈ 17.9 µM) | 32 (≈ 35.8 µM) | 2 (≈ 2.23 µM) | 0.125 (≈ 0.14 µM) | 32 (≈ 35.8 µM) | 16 (≈ 17.9 µM) | 0.063 (≈ 0.0704 µM) | 0.063 (≈ 0.0704 µM) | 0.063 (≈ 0.0704 µM) | 0.063 (≈ 0.0704 µM) | 4 (≈ 4.47 µM) | 0.125 (≈ 0.14 µM)
8 | COC1/C=C/OC2(C)Oc3c(C)c(O)c4c(O)c(c5sc(N6CCCC6)nc5c4c3C2=O)NC(=O)/C(C)=C\C=C\C(C)C(O)C(C)C(O)C(C)C(OC(C)=O)C1C (stereo not given) | 16 (≈ 19.8 µM) | 32 (≈ 39.6 µM) | 2 (≈ 2.48 µM) | 0.5 (≈ 0.619 µM) | 8 (≈ 9.9 µM) | 16 (≈ 19.8 µM) | 0.063 (≈ 0.078 µM) | 0.008 (≈ 0.0099 µM) | 0.004 (≈ 0.00495 µM) | 0.032 (≈ 0.0396 µM) | 2 (≈ 2.48 µM) | 0.125 (≈ 0.155 µM)
